Measured values as given in ChEMBL document CHEMBL4680103, “In Vitro and in Vivo Anti-Trypanosoma cruzi Activity of New Arylamine Mannich Base-Type Derivatives” (J Med Chem, 2016).
Calls of active or inactive are those of the source. The calls are words filed in the database; no cut-off is given here.

Columns and labels:
[1] = Genotoxicity in Salmonella typhimurium TA1535 at 0.03 to 2.25 ug/plate incubated for 48 hrs in absence of liver S9 fraction by Ames test; type: toxicity; conditions: salmonella enterica subsp. enterica serovar typhimurium, s9, 48 h
Method in brief: (§1)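 Preincubation Ames assay. […] Top agar with trace histidine/biotin (0.05 mM each) was added and poured onto glucose minimal agar. Plates were incubated 48 h at 37 °C and His+ revertants counted. DMSO was the negative control, with strain-appropriate positive controls. Technical triplicates.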

Trypanosoma cruzi [2] = test: Antitrypanosomal activity against Trypanosoma cruzi Arequipa trypomastigotes infected in BALB/c mouse assessed as reduction in parasitemia measured during acute phase (days 0 to 40 post infection) at 50 to 100 mg/kg, po dosed on alternating days (7 to 15 days post infection); type: functional, organism-based; conditions: dose 50-100 mg/kg
Method in brief: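 Female BALB/c mice (8–10 weeks, 25–30 g; groups of six) were infected i.p. with 5×10^5 Arequipa blood trypomastigotes. Dosing was oral, 50 or 100 mg/kg/day, on 5 alternating days (days 7–15 pi), alongside untreated and reference-drug groups. Parasitemia was counted in 5 µL mandibular-vein blood by Neubauer chamber through day 40 pi. Data are means ± SD of six mice.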

Trypanosoma cruzi [3] = test: Antitrypanosomal activity against Trypanosoma cruzi infected in African green monkey Vero cells assessed as reduction in number of amastigotes per infected cell measured up to 10 days by Giemsa staining based hemocytometry; type: functional; conditions: time day <=10
Method in brief: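 Vero cells infected with metacyclic forms (10:1) were exposed to one concentration per compound immediately after infection for 12 h at 37 °C, 5% CO2. After washing, cultures were kept 10 days with fresh medium every 48 h. Every 48 h, % infected cells and amastigotes per infected cell (200 Giemsa-stained cells) and medium trypomastigotes (Neubauer) were scored. Means of three experiments.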

[4] = Genotoxicity in Salmonella typhimurium TA102 at 0.03 to 2.25 ug/plate incubated for 48 hrs in presence of liver S9 fraction by Ames test; type: toxicity, subcellular; conditions: salmonella enterica subsp. enterica serovar typhimurium, s9, 48 h; method in brief: as §1
[5] = Genotoxicity in Salmonella typhimurium TA1535 at 0.03 to 2.25 ug/plate incubated for 48 hrs in presence of liver S9 fraction by Ames test; type: toxicity, subcellular; conditions: salmonella enterica subsp. enterica serovar typhimurium, s9, 48 h; method in brief: as §1
Trypanosoma cruzi [6] = test: Antitrypanosomal activity against Trypanosoma cruzi SN3 amastigote forms infected in African green monkey Vero cells incubated for 72 hrs by Giemsa staining based micrscopy; type: functional, organism-based
Method in brief: (§2)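 Vero cells (RPMI, 10% inactivated FBS, 37 °C, 5% CO2) were seeded at 1×10^4/well on coverslips and cultured 2 days. They were infected 24 h with metacyclic forms at 10:1. After washing off free parasites, drugs were added at 0.1–100 µM for 72 h. Slides were methanol-fixed and Giemsa-stained; amastigotes were counted in 200 host cells versus untreated. IC50 was calculated.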

[7] = Genotoxicity in Salmonella typhimurium TA98 at 0.03 to 2.25 ug/plate incubated for 48 hrs in absence of liver S9 fraction by Ames test; type: toxicity; conditions: salmonella enterica subsp. enterica serovar typhimurium, s9, 48 h; method in brief: as §1
Trypanosoma cruzi [8] = test: Antitrypanosomal activity against Trypanosoma cruzi SN3 trypomastigote froms infected in mouse blood incubated for 24 hrs by Neubauer chamber based assay; type: functional, organism-based
Method in brief: (§3)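 Mouse blood taken at peak parasitemia (day 7) was diluted with uninfected blood to 4×10^6 trypomastigotes/mL, then 1:2 in RPMI 1640. Drugs from DMSO stocks were added at 1, 10, 25, 50 and 100 µM and incubated 24 h at 4–8 °C. Parasites were counted in a Neubauer chamber in triplicate. IC50 was calculated versus control.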

Trypanosoma cruzi [9] = test: Antitrypanosomal activity against Trypanosoma cruzi Arequipa trypomastigotes infected in BALB/c mouse assessed as reduction in parasitemia level in esophagus measured during acute phase (days 0 to 40 post infection) at 100 mg/kg, po dosed on alternating days (7 to 15 days post infection) by PCR analysis; type: functional, organism-based
[10] = Genotoxicity in Salmonella typhimurium TA1537 at 0.03 to 2.25 ug/plate incubated for 48 hrs in absence of liver S9 fraction by Ames test; type: toxicity; conditions: salmonella enterica subsp. enterica serovar typhimurium, s9, 48 h; method in brief: as §1
Trypanosoma cruzi [11] = test: Antitrypanosomal activity against Trypanosoma cruzi Tulahuen amastigote forms infected in African green monkey Vero cells incubated for 72 hrs by Giemsa staining based micrscopy; type: functional, organism-based; method in brief: as §2
Trypanosoma cruzi [12] = test: Antitrypanosomal activity against Trypanosoma cruzi Arequipa trypomastigote froms infected in mouse blood incubated for 24 hrs by Neubauer chamber based assay; type: functional, organism-based; method in brief: as §3
Trypanosoma cruzi [13] = test: Antitrypanosomal activity against Trypanosoma cruzi Arequipa trypomastigotes infected in BALB/c mouse assessed as reduction in parasitemia level in heart measured during acute phase (days 0 to 40 post infection) at 100 mg/kg, po dosed on alternating days (7 to 15 days post infection) by PCR analysis; type: functional, organism-based
Trypanosoma cruzi [14] = test: Antitrypanosomal activity against Trypanosoma cruzi SN3 epimastigote forms incubated for 72 hrs by hemocytometry; type: functional, organism-based; conditions: SN3, 72 h
Method in brief: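 Epimastigotes grown in MTL medium with 10% inactivated FBS at 28 °C. Compounds were dissolved in DMSO (0.01% v/v) and added at 0.1–100 µM for 72 h. Parasites were counted in a Neubauer chamber. IC50 (50% growth inhibition) was derived by linear regression of Kc values. Values are averages of four determinations.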

Trypanosoma cruzi [15] = test: Antitrypanosomal activity against Trypanosoma cruzi Arequipa trypomastigotes infected in BALB/c mouse assessed as parasitemia re-activation level measured during chronic phase ( day 90 post infection) at 50 mg/kg, po dosed on alternating days (7 to 15 days post infection) relative to acute phase infection (reference value: […]%); type: functional
Trypanosoma cruzi [16] = test: Inhibition of Trypanosoma cruzi Arequipa Fe-SOD at <50 uM by NBT dye based spectrophotometry; conditions: dose microM <50
Method in brief: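 Fe-SOD source: Arequipa epimastigote homogenate (STE buffer pH 7.8, sonication, centrifugation, supernatant; protein by Bradford); CuZn-SOD was commercial human erythrocyte enzyme. Activity was measured as NBT reduction by superoxide in 50 mM potassium phosphate pH 7.8, with compounds at 5 concentrations (1–100 µM). A560 was read before and after 10 min under lamp light with stirring. Three rate determinations; Newman–Keuls test.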

For `O=C(CCN1CCN(c2ccc(C(F)(F)F)cc2)CC1)c1csc2ccc(F)cc12`, the Activity [1] was “Non-Toxic”, the Activity (Trypanosoma cruzi [2]) was “Active” and the “inhibition (INH)” value (Trypanosoma cruzi [3]) was 64%. The Activity [4] was “Non-Toxic”, the Activity [5] was “Non-Toxic” and the IC50 (Trypanosoma cruzi [6]) was 8.7 µM. The Activity [7] was “Non-Toxic”, the IC50 (Trypanosoma cruzi [8]) was 6.6 µM and the Activity (Trypanosoma cruzi [9]) was “Active”. The Activity [10] was “Non-Toxic”, the IC50 (Trypanosoma cruzi [11]) was 25.8 µM and the IC50 (Trypanosoma cruzi [12]) was 13.9 µM. For the same molecule, the Activity (Trypanosoma cruzi [13]) was “Active” and the IC50 (Trypanosoma cruzi [14]) was 10.1 µM.

In the case of `O=C(CCN1CCN(c2ccc(F)cc2)CC1)c1csc2ccc(F)cc12`, the Activity [1] is reported as “Non-Toxic”, the Activity (Trypanosoma cruzi [15]) is reported as 0% and the Activity (Trypanosoma cruzi [2]) is reported as “Active”. For the same molecule, the “inhibition (INH)” value (Trypanosoma cruzi [3]) was 49%, the Activity [4] was “Non-Toxic” and the Activity [5] was “Non-Toxic”. For the same molecule, the inhibition (Trypanosoma cruzi [16]) was 100%, the IC50 (Trypanosoma cruzi [6]) was 7.9 µM and the Activity [7] was “Non-Toxic”. The IC50 (Trypanosoma cruzi [8]) was 5.1 µM, the Activity (Trypanosoma cruzi [9]) was “Active” and the Activity [10] was “Non-Toxic”. For the same molecule, the IC50 (Trypanosoma cruzi [11]) was 4.9 µM, the IC50 (Trypanosoma cruzi [12]) was 0.3 µM and the Activity (Trypanosoma cruzi [13]) was “Active”. For the same molecule, the IC50 (Trypanosoma cruzi [14]) was 12.3 µM.
